Data published in the M2OR odorant receptor database.

Assays:
Details in all cases: stereoisomer not certain
OR10G2 (Homo sapiens) = molecular target: T1, OR10G2 (Homo sapiens) (UniProt Q8NGC3)
T1 sequence (whole entry): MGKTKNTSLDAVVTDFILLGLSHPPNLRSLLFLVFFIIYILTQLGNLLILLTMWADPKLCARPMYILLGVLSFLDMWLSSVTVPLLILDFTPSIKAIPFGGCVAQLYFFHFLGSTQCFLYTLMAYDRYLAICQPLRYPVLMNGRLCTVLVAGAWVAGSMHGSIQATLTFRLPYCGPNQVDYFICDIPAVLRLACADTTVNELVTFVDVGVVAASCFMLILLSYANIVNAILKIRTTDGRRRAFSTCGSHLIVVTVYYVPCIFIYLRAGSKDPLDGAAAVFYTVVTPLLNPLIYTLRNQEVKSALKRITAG
Procedure, shortened: (§1)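 Each entry records the cell line, G-protein, co-transfected protein and tags used. Methods varied with the source, often transient luciferase assays in mammalian cell lines. A receptor–molecule pair is called responsive (active) if the original authors judged its signal statistically different from baseline and non-responsive (inactive) otherwise.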

OR10G3 (Homo sapiens) = molecular target: T2, OR10G3 (Homo sapiens) (UniProt Q8NGC4)
T2 sequence (whole entry): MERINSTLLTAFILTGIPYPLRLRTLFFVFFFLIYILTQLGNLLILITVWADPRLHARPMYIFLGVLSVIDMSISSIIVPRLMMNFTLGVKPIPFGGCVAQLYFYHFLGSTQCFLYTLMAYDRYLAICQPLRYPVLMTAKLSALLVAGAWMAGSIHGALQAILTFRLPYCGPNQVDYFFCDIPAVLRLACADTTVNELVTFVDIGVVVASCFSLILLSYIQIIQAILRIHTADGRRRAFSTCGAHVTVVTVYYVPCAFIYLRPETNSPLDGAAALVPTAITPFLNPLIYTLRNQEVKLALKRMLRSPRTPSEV
Procedure, shortened: as §1

OR10G4 (Homo sapiens) = molecular target: T3, OR10G4 (Homo sapiens) (UniProt Q8NGN3)
T3 sequence (whole entry): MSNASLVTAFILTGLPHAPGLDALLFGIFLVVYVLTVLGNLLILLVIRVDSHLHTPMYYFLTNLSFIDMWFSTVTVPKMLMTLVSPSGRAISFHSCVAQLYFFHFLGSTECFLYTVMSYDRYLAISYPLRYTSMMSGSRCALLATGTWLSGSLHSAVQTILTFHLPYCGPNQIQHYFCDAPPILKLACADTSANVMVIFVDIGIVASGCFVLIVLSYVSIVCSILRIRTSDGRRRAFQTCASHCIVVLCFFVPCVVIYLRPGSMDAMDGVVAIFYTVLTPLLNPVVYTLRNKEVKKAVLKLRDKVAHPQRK
Procedure, shortened: as §1

OR10G6 (Homo sapiens) = molecular target: T4, OR10G6 (Homo sapiens) (UniProt Q8NH81)
T4 sequence (whole entry): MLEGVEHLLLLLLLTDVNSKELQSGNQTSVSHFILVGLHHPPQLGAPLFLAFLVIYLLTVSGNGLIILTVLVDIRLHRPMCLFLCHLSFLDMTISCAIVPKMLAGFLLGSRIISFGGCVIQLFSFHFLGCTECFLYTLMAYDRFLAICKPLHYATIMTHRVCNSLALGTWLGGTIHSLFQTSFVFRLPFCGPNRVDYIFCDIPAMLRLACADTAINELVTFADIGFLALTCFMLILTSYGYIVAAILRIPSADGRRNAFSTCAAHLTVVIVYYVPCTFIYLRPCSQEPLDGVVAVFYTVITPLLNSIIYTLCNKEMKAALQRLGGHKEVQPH
Procedure, shortened: as §1

OR10G7 (Homo sapiens) = molecular target: T5, OR10G7 (Homo sapiens) (UniProt Q8NGN6)
T5 sequence (whole entry): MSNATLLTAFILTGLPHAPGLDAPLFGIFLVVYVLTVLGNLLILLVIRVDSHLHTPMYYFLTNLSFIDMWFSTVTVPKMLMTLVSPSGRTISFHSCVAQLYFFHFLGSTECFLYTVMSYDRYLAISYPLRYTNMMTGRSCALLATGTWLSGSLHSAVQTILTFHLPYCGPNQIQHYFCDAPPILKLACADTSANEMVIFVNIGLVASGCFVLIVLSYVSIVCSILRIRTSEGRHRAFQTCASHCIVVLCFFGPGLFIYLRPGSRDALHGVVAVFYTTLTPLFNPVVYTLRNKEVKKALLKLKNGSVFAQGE
Procedure, shortened: as §1

OR10G8 (Homo sapiens) = molecular target: T6, OR10G8 (Homo sapiens) (UniProt Q8NGN5)
T6 sequence (whole entry): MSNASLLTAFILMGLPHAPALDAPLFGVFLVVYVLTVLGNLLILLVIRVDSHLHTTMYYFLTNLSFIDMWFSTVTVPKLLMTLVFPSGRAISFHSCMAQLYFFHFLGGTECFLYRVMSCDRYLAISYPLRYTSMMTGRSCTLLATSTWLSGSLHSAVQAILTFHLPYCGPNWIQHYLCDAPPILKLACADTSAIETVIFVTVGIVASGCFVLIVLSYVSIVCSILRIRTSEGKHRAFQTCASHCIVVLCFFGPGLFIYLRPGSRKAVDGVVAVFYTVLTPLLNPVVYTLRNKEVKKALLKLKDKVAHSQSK
Procedure, shortened: as §1

OR10G9 (Homo sapiens) = molecular target: T7, OR10G9 (Homo sapiens) (UniProt Q8NGN4)
T7 sequence (whole entry): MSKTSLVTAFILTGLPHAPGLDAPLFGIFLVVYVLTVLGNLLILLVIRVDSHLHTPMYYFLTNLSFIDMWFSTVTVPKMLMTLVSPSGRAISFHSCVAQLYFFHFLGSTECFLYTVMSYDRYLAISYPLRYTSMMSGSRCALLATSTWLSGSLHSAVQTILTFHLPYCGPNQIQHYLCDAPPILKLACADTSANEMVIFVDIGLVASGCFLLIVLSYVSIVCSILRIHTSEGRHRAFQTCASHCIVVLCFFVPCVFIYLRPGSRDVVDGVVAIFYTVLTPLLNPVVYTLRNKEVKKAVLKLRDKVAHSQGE
Procedure, shortened: as §1

OR10H1 (Homo sapiens) = molecular target: T8, OR10H1 (Homo sapiens) (UniProt Q9Y4A9)
T8 sequence (whole entry): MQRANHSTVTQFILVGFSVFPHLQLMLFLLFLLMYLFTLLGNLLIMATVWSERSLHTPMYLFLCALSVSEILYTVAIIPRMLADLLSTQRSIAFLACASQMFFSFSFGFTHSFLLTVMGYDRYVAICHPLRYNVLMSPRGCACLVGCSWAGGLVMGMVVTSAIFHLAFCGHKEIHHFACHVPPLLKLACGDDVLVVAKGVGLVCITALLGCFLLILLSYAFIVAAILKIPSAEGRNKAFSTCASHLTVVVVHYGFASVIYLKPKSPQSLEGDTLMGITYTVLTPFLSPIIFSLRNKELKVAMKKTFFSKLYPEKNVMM
Procedure, shortened: as §1

OR10H2 (Homo sapiens) = molecular target: T9, OR10H2 (Homo sapiens) (UniProt O60403)
T9 sequence (whole entry): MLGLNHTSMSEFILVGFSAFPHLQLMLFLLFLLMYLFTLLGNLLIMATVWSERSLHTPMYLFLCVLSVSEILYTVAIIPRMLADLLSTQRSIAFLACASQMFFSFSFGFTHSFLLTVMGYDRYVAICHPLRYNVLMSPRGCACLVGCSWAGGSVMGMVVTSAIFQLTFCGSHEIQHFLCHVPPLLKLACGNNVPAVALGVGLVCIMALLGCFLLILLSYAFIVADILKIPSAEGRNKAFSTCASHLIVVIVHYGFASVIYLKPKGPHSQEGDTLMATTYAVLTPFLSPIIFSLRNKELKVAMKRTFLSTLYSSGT
Procedure, shortened: as §1

Measured: odorant receptor agonist call

CCCCC(S)C(C)CO (centres undefined)
inactive: all assays above
